Like-named read-outs stand apart in the source and are kept apart here.
How the values were obtained:
J774 macrophages [1] = conditions: cited from earlier work; for accumulation level in macrophages: recorded previously in the same conditions (macrophages, 24 h)
rat embryo fibroblasts [2] = assay: release of lactate dehydrogenase; type: cell-based; conditions: 72 h incubation, telavancin 90 mg/L, vancomycin 50 mg/L, oritavancin 25 mg/L (human Cmax), controls 13.4 ± 3.7%, n = 3
Summary of the method: (§1)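 LDH release into the culture medium was measured after exposure to the test compound to assess pericellular membrane integrity. J774 macrophages were grown in RPMI 1640 and rat embryo fibroblasts in Dulbecco's modified Eagle's medium, both with 10% fetal calf serum.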

rat embryo fibroblasts [3] = assay: total phospholipid and cholesterol content, fibroblasts; type: cell-based; conditions: 72 h, telavancin 90 mg/L, vancomycin 50 mg/L, oritavancin 25 mg/L, n = 6–8; for total cholesterol content: control 130 ± 16 nmol/mg of protein; for total phospholipid content: control 295 ± 8 nmol/mg of protein
J774 mouse macrophages = assay: total phospholipid and cholesterol content, macrophages; type: cell-based; conditions: 24 h, telavancin 90 mg/L, vancomycin 50 mg/L, oritavancin 25 mg/L, n = 6–8; for total cholesterol content: control 72 ± 3 nmol/mg of protein; for total phospholipid content: control 204 ± 10 nmol/mg of protein
[4] = cited from earlier work
J774 macrophages [5] = assay: release of lactate dehydrogenase; type: cell-based, mouse; conditions: 24 h incubation, telavancin 90 mg/L, vancomycin 50 mg/L, oritavancin 25 mg/L (human Cmax), controls 5.0 ± 0.2%, n = 3
Summary of the method: as §1

rat embryo fibroblasts [6] = assay: electron microscopy with morphometric analysis of lysosomal changes, fibroblasts; type: cell-based; conditions: 72 h
J774 macrophages [7] = assay: subcellular distribution by cell fractionation and isopycnic centrifugation; type: in vitro ADME, mouse; conditions: 24 h, 90 mg/L
Summary of the method: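 J774 macrophages were exposed 24 h at 37°C to 90 mg/L labelled test compound in 10% serum medium. They were then scraped into 0.25 M sucrose/1 mM EGTA/3 mM imidazole pH 7.4 and homogenised. Low-speed spin gave unbroken cells/nuclei; high-speed spin split granules/membranes from supernatant. The granule fraction was run on an isopycnic sucrose gradient, with densities standardised 1.08–1.21. Radioactivity, protein and marker enzymes were measured, expressed as % recovered per fraction.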

J774 macrophages [8] = assay: electron microscopy with morphometric analysis of lysosomal changes, macrophages; type: cell-based, mouse; conditions: 24 h
rat embryo fibroblasts [9] = assay: cellular uptake; type: in vitro ADME; conditions: stated for both cell types
J774 macrophages [10] = assay: cellular uptake, accumulation and efflux; type: in vitro ADME, mouse

| release of lactate dehydrogenase (rat embryo fibroblasts [2]) | total cholesterol content (rat embryo fibroblasts [3]) | total cholesterol content (J774 mouse macrophages) | release of lactate dehydrogenase (J774 macrophages [5]) | Molecule | accumulation level in macrophages (J774 macrophages [1]) | total phospholipid content (rat embryo fibroblasts [3]) | total phospholipid content (J774 mouse macrophages) | human Cmax [4] | other results |
| --- | --- | --- | --- | --- | --- | --- | --- | --- | --- |
| 17.1 ± 1.3% | slight but not significant increase | slight but not significant increase | 5.0 ± 1.5% | CN[C@H](CC(C)C)C(=O)N[C@H]1C(=O)N[C@@H](CC(N)=O)C(=O)N[C@H]2C(=O)N[C@H]3C(=O)N[C@H](C(=O)N[C@H](C(=O)O)c4cc(O)cc(O)c4-c4cc3ccc4O)[C@H](O)c3ccc(c(Cl)c3)Oc3cc2cc(c3O[C@@H]2O[C@H](CO)[C@@H](O)[C@H](O)[C@H]2O[C@H]2C[C@](C)(N)[C@H](O)[C@H](C)O2)Oc2ccc(cc2Cl)[C@H]1O [vancomycin, Vancomycin] | ~8 fold | Neither telavancin nor vancomycin caused detectable increase | Neither telavancin nor vancomycin caused detectable increase | 50 µg/mL |  |
| 16.9 ± 2.5% | slight but not significant increase | slight but not significant increase | 4.9 ± 1.0% | Telavancin |  | Neither telavancin nor vancomycin caused detectable increase | Neither telavancin nor vancomycin caused detectable increase | 90 µg/mL | ultrastructural alterations (electron microscopy) (rat embryo fibroblasts [6]; 90 mg/L): enlargement of lysosomes that were filled with a pleiotropic material; morphometric alterations compared with oritavancin (rat embryo fibroblasts [6]; 90 mg/L telavancin vs 20 mg/L oritavancin): considerably milder than in cells incubated with 20 mg/L oritavancin; morphometric changes compared with vancomycin (rat embryo fibroblasts [6]; 90 mg/L telavancin vs 50 mg/L vancomycin): changes similar to those seen with 50 mg/L vancomycin; cell-associated drug recovered in supernatant fraction (J774 macrophages [7]; N-acetyl-β-glucosaminidase 6%): 10%; cell-associated drug recovered in unbroken cells/nuclei fraction (J774 macrophages [7]; N-acetyl-β-glucosaminidase 27%): 35%; cell-associated drug recovered in granules/membranes fraction (J774 macrophages [7]; N-acetyl-β-glucosaminidase 67%): 55%; ultrastructural alterations (electron microscopy) (J774 macrophages [8]; J774 macrophages, 90 mg/L): enlargement of lysosomes that were filled with a pleiotropic material; morphometric changes compared with vancomycin (J774 macrophages [8]; macrophages, 25 mg/L telavancin vs 50 mg/L vancomycin): changes similar to those seen with 50 mg/L vancomycin; morphometric alterations compared with oritavancin (J774 macrophages [8]; macrophages, 90 mg/L telavancin vs 20 mg/L oritavancin): considerably milder than in cells incubated with 20 mg/L oritavancin; half-life ([4]; serum, once-daily administration): 7.5 h; cellular concentration in human alveolar macrophages ([4]; within 8–24 h after systemic administration of therapeutic doses): ~ 50 mg/L; clearance rate (abstract) (rat embryo fibroblasts [9]): ~10 mL/g of protein/h; accumulation level in macrophages (J774 macrophages [10]; 24 h): ~45 fold; apparent rate of efflux relative to influx (fold lower) (J774 macrophages [10]; initial uptake 12 h at 90 mg/L, then drug-free medium for 24 h): ~5.7 fold; uptake rate without serum relative to with serum (fold faster) (J774 macrophages [10]; medium not supplemented with calf serum, 5 h, 10–90 mg/L, data not shown): ~ 1.7 fold; clearance rate (abstract) (J774 macrophages [10]; stated for both cell types): ~10 mL/g of protein/h |

| Molecule | release of lactate dehydrogenase (rat embryo fibroblasts [2]) | total cholesterol content (rat embryo fibroblasts [3]) | total cholesterol content (J774 mouse macrophages) | release of lactate dehydrogenase (J774 macrophages [5]) | accumulation level in macrophages (J774 macrophages [1]) | total phospholipid content (rat embryo fibroblasts [3]) | total phospholipid content (J774 mouse macrophages) | human Cmax [4] | other results |
| --- | --- | --- | --- | --- | --- | --- | --- | --- | --- |
| Oritavancin | 18.2 ± 3.0% | marked, statistically significant increase | marked, statistically significant increase | 15.5 ± 1.5% | ~370 fold | significant increases | significant increases | 25 µg/mL | initial uptake clearance rate (J774 macrophages [1]; J774 macrophages): ~150 µL/mg of protein/h |
